Results as given in ChEMBL document CHEMBL3525963, “Tissue distribution and elimination of [14C]apixaban in rats” (Drug Metab Dispos, 2011).

How the values were obtained:
Design in all cases: dose 5 mg/kg, dosed compound name [14C]-apixaban, route oral
Details in all cases: in vivo
Thymus = assay: Biodistribution in male Sprague-Dawley rat thymus at 5 mg/kg, po administered as single dose measured after 72 hrs; format: ADME, organism-based
Summary of the method: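 Fasted male SD rats (225-252 g) each received one oral gavage dose of [14C]apixaban, 5 mg/kg (100 μCi/kg), in 0.5% Tween 80/Labrafil vehicle. One rat was killed per time point, from 0.5 to 168 h. Frozen carcasses were cut into 40 µm sagittal whole-body sections and read by QWBA phosphor imaging against [14C]glucose calibrants. Results are in µg apixaban eq/g; BLQ <0.037 µg eq/g.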

Blood [1] = assay: Biodistribution in female Sprague-Dawley rat blood at 5 mg/kg, po administered as single dose measured after 72 hrs; format: ADME, organism-based
Summary of the method: (§1)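 Quantitative whole-body autoradiography was run after a single 5 mg/kg (100 μCi/kg) oral gavage to fasted female or pregnant SD rats, one rat per time point. Carcasses were frozen in hexane/dry ice, and 40 µm sagittal sections were dried at −20°C for at least 48 h. Sections were exposed to a phosphor plate alongside [14C]glucose standards (0.001–6.5 µCi/g). Results are µg eq/g, with LLOQ 0.037 µg eq/g.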

Adrenal gland = assay: Biodistribution in female Sprague-Dawley rat adrenal gland at 5 mg/kg, po administered as single dose measured after 72 hrs; format: ADME, organism-based; summary of the method: as §1
Lung [2] = assay: Biodistribution in female Sprague-Dawley rat lung at 5 mg/kg, po administered as single dose measured after 8 hrs; format: ADME, organism-based
Summary of the method: (§2)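 [¹⁴C]Apixaban given by oral gavage at 5 mg/kg (100 μCi/kg) in 0.5% Tween 80 in Labrafil (1.0 mg/mL dosing solution) to rats fasted overnight through 4 h post-dose. One rat per time point; carcass frozen in hexane/dry ice. Quantitative whole-body autoradiography used 40 µm sagittal sections and a phosphor imaging plate calibrated with [¹⁴C]glucose standards (0.001–6.5 μCi/g). Read-out in µg eq apixaban/g; LLOQ 0.037 μg eq/g.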

Rattus norvegicus [3] = assay: Biodistribution in male Sprague-Dawley rat bone marrow at 5 mg/kg, po administered as single dose measured after 1 hr; format: ADME, organism-based
Summary of the method: (§3)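 Fasted male rats, 225-252 g, received [14C]apixaban by single oral gavage at 100 μCi/kg in 0.5% Tween 80/Labrafil. One rat was killed per time point and the carcass frozen. Tissue radioactivity was quantified by QWBA (40 µm sagittal sections, phosphor plate, [14C]glucose calibration) as µg eq apixaban/g, with LLOQ 0.037 μg eq/g.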

Brain [4] = assay: Biodistribution in male Sprague-Dawley rat brain at 5 mg/kg, po administered as single dose measured after 1 hr; format: ADME, organism-based
Rattus norvegicus [5] = assay: Biodistribution in male Sprague-Dawley rat bone marrow at 5 mg/kg, po administered as single dose measured after 4 hrs; format: ADME, organism-based; summary of the method: as §3
Heart [6] = assay: Biodistribution in male Sprague-Dawley rat heart at 5 mg/kg, po administered as single dose measured after 4 hrs; format: ADME, organism-based
Summary of the method: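 [14C]apixaban (1.0 mg/mL, 20 μCi/mL) in 0.5% Tween 80 in Labrafil, given by oral gavage at 100 μCi/kg to male rats (225-252 g) fasted overnight through 4 h post-dose. One rat per time point. Carcasses frozen in hexane/dry ice and cut into 40 µm sagittal sections. QWBA read on phosphor plates against [14C]glucose standards, reported as µg eq/g. LLOQ 0.037 µg eq/g.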

Liver = assay: Biodistribution in pregnant Sprague-Dawley rat liver at 5 mg/kg, po administered as single dose measured after 8 hrs; format: ADME, organism-based
Muscle tissue [7] = assay: Biodistribution in pregnant Sprague-Dawley rat muscle at 5 mg/kg, po administered as single dose measured after 24 hrs; format: ADME, organism-based
Summary of the method: (§4)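 Pregnant SD rats (270-319 g) were fasted overnight and given one oral gavage of 5 mg/kg (100 μCi/kg) in 0.5% Tween 80 in Labrafil. One rat was euthanized per time point (0.5, 1, 4, 8, 24, 48 h) and the carcass frozen. 40 µm sagittal sections were phosphor-imaged against [14C]glucose standards and results reported as µg eq/g; LLOQ 0.037 µg eq/g.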

Spleen [8] = assay: Biodistribution in pregnant Sprague-Dawley rat spleen at 5 mg/kg, po administered as single dose measured after 24 hrs; format: ADME, organism-based
[9] = Drug level in lactating Sprague-Dawley rat milk at 5 mg/kg, po administered as single dose after 0.5 hrs; format: ADME, organism-based
[10] = Drug level in lactating Sprague-Dawley rat milk at 5 mg/kg, po administered as single dose after 24 hrs; format: ADME, organism-based
Rattus norvegicus [11] = assay: Biodistribution in pregnant Sprague-Dawley rat bone marrow at 5 mg/kg, po administered as single dose measured after 48 hrs; format: ADME, organism-based
Summary of the method: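 Fasted pregnant SD rats (n=6, 270-319 g) each received one oral gavage dose of [14C]apixaban, 5 mg/kg (100 μCi/kg), in 0.5% Tween 80/Labrafil. One rat was killed at each of 0.5, 1, 4, 8, 24 and 48 h. Carcasses were frozen in hexane/dry ice, cut into 40 µm sagittal sections, exposed to phosphor plates and quantified against [14C]glucose standards as µg eq/g. LLOQ was 0.037 µg eq/g.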

Muscle tissue [12] = assay: Biodistribution in pregnant Sprague-Dawley rat muscle at 5 mg/kg, po administered as single dose measured after 48 hrs; format: ADME, organism-based; summary of the method: as §4
Blood [13] = assay: Cmax in lactating Sprague-Dawley rat blood at 5 mg/kg, po administered as single dose; format: ADME, organism-based
Summary of the method: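 Lactating SD rats received a single oral gavage of 5 mg/kg (108 μCi/kg) in 0.5% Tween 80/Labrafil. Three rats were sampled per time point at 0.5-24 h. Oxytocin was given sc 15 min before milking under anesthesia. Milk, blood and plasma were counted in duplicate by liquid scintillation for 10 min and expressed as apixaban equivalents.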

Harderian gland = assay: Biodistribution in female Sprague-Dawley rat harderian gland at 5 mg/kg, po administered as single dose measured after 72 hrs; format: ADME, organism-based; summary of the method: as §1
Rattus norvegicus [14] = assay: Biodistribution in female Sprague-Dawley rat pituitary gland at 5 mg/kg, po administered as single dose measured after 72 hrs; format: ADME, organism-based; summary of the method: as §1
Lung [15] = assay: Biodistribution in female Sprague-Dawley rat lung at 5 mg/kg, po administered as single dose measured after 4 hrs; format: ADME, organism-based; summary of the method: as §2
Heart [16] = assay: Biodistribution in female Sprague-Dawley rat heart at 5 mg/kg, po administered as single dose measured after 4 hrs; format: ADME, organism-based; summary of the method: as §2
Spleen [17] = assay: Biodistribution in female Sprague-Dawley rat spleen at 5 mg/kg, po administered as single dose measured after 1 hr; format: ADME, organism-based; summary of the method: as §2
Rattus norvegicus [18] = assay: Biodistribution in pregnant Sprague-Dawley rat amnion at 5 mg/kg, po administered as single dose measured after 4 hrs; format: ADME, organism-based
Brain [19] = assay: Biodistribution in pregnant Sprague-Dawley rat brain at 5 mg/kg, po administered as single dose measured after 8 hrs; format: ADME, organism-based
Heart [20] = assay: Biodistribution in female Sprague-Dawley rat heart at 5 mg/kg, po administered as single dose measured after 1 hr; format: ADME, organism-based; summary of the method: as §2
Rattus norvegicus [21] = assay: Biodistribution in pregnant Sprague-Dawley rat brown fat at 5 mg/kg, po administered as single dose measured after 1 hr; format: ADME, organism-based, Brown adipose tissue
Pancreas = assay: Biodistribution in pregnant Sprague-Dawley rat pancreas at 5 mg/kg, po administered as single dose measured after 1 hr; format: ADME, organism-based
Rattus norvegicus [22] = assay: Biodistribution in pregnant Sprague-Dawley rat amnion at 5 mg/kg, po administered as single dose measured after 1 hr; format: ADME, organism-based

COc1ccc(-n2nc(C(N)=O)c3c2C(=O)N(c2ccc(N4CCCC[14C]4=O)cc2)CC3)cc1
Radiolabel recovery (Thymus): Not detected assumed BLQ | Radiolabel recovery (Blood [1]): Not detected assumed BLQ | Radiolabel recovery (Adrenal gland): Not detected assumed BLQ | Radiolabel recovery (Lung [2]): 0.2 ugequiv/g | Radiolabel recovery (Rattus norvegicus [3]): 0.57 ugequiv/g | Radiolabel recovery (Brain [4]): < 0.037 ugequiv/g | Radiolabel recovery (Rattus norvegicus [5]): 0.32 ugequiv/g | Radiolabel recovery (Heart [6]): 0.45 ugequiv/g | Radiolabel recovery (Liver): 0.65 ugequiv/g | Radiolabel recovery (Muscle tissue [7]): Not detected assumed BLQ | Radiolabel recovery (Spleen [8]): < 0.037 ugequiv/g | Radiolabel recovery [9]: 2.75 µg/mL | Radiolabel recovery [10]: 0.31 µg/mL | Radiolabel recovery (Rattus norvegicus [11]): Not detected assumed BLQ | Radiolabel recovery (Muscle tissue [12]): Not detected assumed BLQ | Cmax (Blood [13]): 514 ngequiv/g | Radiolabel recovery (Harderian gland): Not detected assumed BLQ | Radiolabel recovery (Rattus norvegicus [14]): Not detected assumed BLQ | Radiolabel recovery (Lung [15]): 0.51 ugequiv/g | Radiolabel recovery (Heart [16]): 0.51 ugequiv/g | Radiolabel recovery (Spleen [17]): 0.35 ugequiv/g | Radiolabel recovery (Rattus norvegicus [18]): 11.24 ugequiv/g | Radiolabel recovery (Brain [19]): < 0.037 ugequiv/g | Radiolabel recovery (Heart [20]): 0.54 ugequiv/g | Radiolabel recovery (Rattus norvegicus [21]): 0.95 ugequiv/g | Radiolabel recovery (Pancreas): 0.75 ugequiv/g | Radiolabel recovery (Rattus norvegicus [22]): 2.12 ugequiv/g
